Assay results from article PMC3646568 (Protein and peptide letters, 2012).
Where two headings read alike, the source gives them in different places.

Assays:
[1] = system: VEGFR-2-Fc; details: cited from earlier work
[2] = system: VEGF or basic fibroblast growth factor (bFGF); details: cited from earlier work
[3] = molecular target: VEGFR-3 (Homo sapiens) (UniProt P35916); details: cited from earlier work
[4] = molecular target: T1, recombinant mouse VEGFR-3-Fc (mouse, UniProt P35917 25-775); experiment: SPR
T1 sequence (looked up): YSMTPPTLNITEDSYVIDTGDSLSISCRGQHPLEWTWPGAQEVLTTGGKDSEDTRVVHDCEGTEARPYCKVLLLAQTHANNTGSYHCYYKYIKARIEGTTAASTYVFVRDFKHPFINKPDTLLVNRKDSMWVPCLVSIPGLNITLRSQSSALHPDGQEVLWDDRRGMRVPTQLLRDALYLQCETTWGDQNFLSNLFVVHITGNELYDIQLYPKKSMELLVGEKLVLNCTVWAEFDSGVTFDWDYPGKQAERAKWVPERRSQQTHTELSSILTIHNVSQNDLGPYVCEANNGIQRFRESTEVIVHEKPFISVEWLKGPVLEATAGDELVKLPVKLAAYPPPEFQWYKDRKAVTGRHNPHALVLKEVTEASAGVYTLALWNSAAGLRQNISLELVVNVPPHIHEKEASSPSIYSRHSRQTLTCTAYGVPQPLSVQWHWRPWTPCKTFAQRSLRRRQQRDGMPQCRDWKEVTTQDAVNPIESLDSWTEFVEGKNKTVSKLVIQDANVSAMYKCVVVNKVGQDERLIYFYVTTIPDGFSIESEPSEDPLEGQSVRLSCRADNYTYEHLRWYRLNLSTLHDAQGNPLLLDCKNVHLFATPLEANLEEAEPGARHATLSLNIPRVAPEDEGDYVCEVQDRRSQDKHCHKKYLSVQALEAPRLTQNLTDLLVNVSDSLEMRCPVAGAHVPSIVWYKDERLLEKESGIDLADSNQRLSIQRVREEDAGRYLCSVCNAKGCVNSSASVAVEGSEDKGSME

[5] = system: recombinant VEGFR-3-Fc; assay type: binding, mouse; details: pull-down
Procedure, shortened: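 GST-fused endostatin-containing fragments were incubated with recombinant VEGFR-3-Fc and a range of VEGF-C concentrations. Receptor–ligand complexes were recovered by pull-down and probed by western blot with anti-VEGFR-3 antibody.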

[6] = system: Primary human lung lymphatic endothelial cells (h-LECs); experiment: Scratch wound cell migration assay, h-LECs; assay type: cell-based; details: 100 ng/mL VEGF-C stimulation, 24 h
Procedure, shortened: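 Confluent h-LECs held serum-free for 24 h, rinsed with DMEM, and scratched with a pipette tip. Washed with PBS, then kept 24 h in experimental medium with 100 ng/mL VEGF-C ± test peptide. Fixed in 4% paraformaldehyde; cells migrating past the scratch counted in ≥3 fields per well, three wells per condition.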

[7] = molecular target: VEGFR3-AP (a VEGFR-3 fusion protein); details: fully processed VEGF-C binding to VEGFR3-AP; cited from earlier work

endostatin
Block of interaction of VEGF-A and VEGFR-2-Fc ([1]; 10-min preincubation of endostatin with VEGFR-2-Fc): blocks the interaction of VEGF-A and VEGFR-2-Fc in a dose-dependent manner
Dissociation rate of VEGFR-2-Fc from VEGF and its receptor complex ([1]; endostatin 10 μg/mL): does not affect the dissociation rate
Binding to VEGF or bFGF [2]: does not bind to VEGF or basic fibroblast growth factor (bFGF)

VEGF-C (from UniProt P49767)
Kd [3]: 1 nM

LEQKAASCHNSYIVLCIENSFMTSFSK [murine endostatin peptide (mEP)]
koff [4]: 0.672 s⁻¹
kon [4]: 1.41e+07 M⁻¹ s⁻¹

B1: GST-endostatin-containing fragments: GST-endostatin-containing fragments (protein)
chain: HTHQDFQPVLHLVALNTPLSGGMRGIRGADFQCFQQARAVGLSGTFRAFLSSRLQDLYSIVRRADRGSVPIVNLKDEVLSPSWDSLFSGSQGQLQPGARIFSFDGRDVLRHPAWPQKSVWHGSDPSGRRLMESYCETWRTETTGATGQASSLLSGRLLEQKAASCHNSYIVLCIENSFMTSFSK
modifications: left off: GST, end not stated, kept
Binding of GST-endostatin-containing fragment to VEGFR-3-Fc ([5]; western blot with anti-VEGFR-3 antibody, absence of VEGF-C and low concentration of VEGF-C (lanes 1 and 2)): able to bind VEGFR-3-Fc
Binding of GST-endostatin-containing fragment to VEGFR-3-Fc ([5]; western blot, VEGF-C at a higher concentration (lane 3)): diminished

B2: VEGF-C: vascular endothelial growth factor C, recombinant; literature KD for fully processed VEGF-C (protein)
chain: FESGLDLSDAEPDAGEATAYASKDLEEQLRSVSSVDELMTVLYPEYWKMYKCQLRKGGWQHNREQANLNSRTEETIKFAAAHYNTEILKSIDNEWRKTQCMPREVCIDVGKEFGVATNTFFKPPCVSVYRCGGCCNSEGLQCMNTSTSYLSKTLFEITVPLSQGPKPVTISFANHTSCRCMSKLDVYRQVHSIIRR
Repopulation of the scratch surface [6]: approximately 50%
Kd [7]: 1 nM
